Test results reported in ChEMBL document CHEMBL4831480, “Identification of First-in-Class Inhibitors of Kallikrein-Related Peptidase 6 That Promote Oligodendrocyte Differentiation” (J Med Chem, 2021).
The source made the active and inactive calls. The calls are words filed in the database; no cut-off is given here.

Experiments:
[1] = biological target: T1, Kallikrein-6 (Homo sapiens, UniProt Q92876); assay: Competitive inhibition of KLK6 (unknown origin) using Boc-QAR-AMC as substrate incubated for 30 mins by Dixon plot analysis
[2] = biological target: T2, Plasminogen (Homo sapiens, UniProt P00747); assay: Inhibition of plasmin (unknown origin) assessed as release of AMC fluorescent product using Boc-QAR-AMC as substrate incubated for 30 mins by microplate reader
[3] = biological target: T3, Kallikrein-1 (Homo sapiens, UniProt P06870); assay: Inhibition of KLK1 (unknown origin) assessed as release of AMC fluorescent product using H-PFR-AMC as substrate incubated for 30 mins by microplate reader
[4] = biological target: Kallikrein-5 (Homo sapiens) (UniProt Q9Y337); assay: Inhibition of KLK5 (unknown origin) assessed as inhibition of release of AMC fluorescent product using H-VPR-AMC as substrate at 10 uM incubated for 30 mins by microplate reader relative to control
[5] = biological target: T4, Kallikrein-8 (Homo sapiens) (UniProt O60259); assay: Inhibition of KLK8 (unknown origin) assessed as inhibition of release of AMC fluorescent product using H-VPR-AMC as substrate at 10 uM incubated for 30 mins by microplate reader relative to control
T4 sequence (whole entry): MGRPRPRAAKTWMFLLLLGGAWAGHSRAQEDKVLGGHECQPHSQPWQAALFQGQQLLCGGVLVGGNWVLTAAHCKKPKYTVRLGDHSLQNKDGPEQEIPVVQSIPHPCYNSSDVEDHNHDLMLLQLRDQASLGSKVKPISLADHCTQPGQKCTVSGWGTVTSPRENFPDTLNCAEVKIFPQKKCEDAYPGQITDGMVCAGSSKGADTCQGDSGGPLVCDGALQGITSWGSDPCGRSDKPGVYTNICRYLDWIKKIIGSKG

[6] = biological target: T5, Caspase-2 (Homo sapiens) (UniProt P42575); assay: Inhibition of Caspase-2 (unknown origin) assessed as inhibition of release of AMC fluorescent product using Ac-VDVAD-AMC as substrate at 10 uM incubated for 30 mins by microplate reader relative to control
T5 sequence (whole entry): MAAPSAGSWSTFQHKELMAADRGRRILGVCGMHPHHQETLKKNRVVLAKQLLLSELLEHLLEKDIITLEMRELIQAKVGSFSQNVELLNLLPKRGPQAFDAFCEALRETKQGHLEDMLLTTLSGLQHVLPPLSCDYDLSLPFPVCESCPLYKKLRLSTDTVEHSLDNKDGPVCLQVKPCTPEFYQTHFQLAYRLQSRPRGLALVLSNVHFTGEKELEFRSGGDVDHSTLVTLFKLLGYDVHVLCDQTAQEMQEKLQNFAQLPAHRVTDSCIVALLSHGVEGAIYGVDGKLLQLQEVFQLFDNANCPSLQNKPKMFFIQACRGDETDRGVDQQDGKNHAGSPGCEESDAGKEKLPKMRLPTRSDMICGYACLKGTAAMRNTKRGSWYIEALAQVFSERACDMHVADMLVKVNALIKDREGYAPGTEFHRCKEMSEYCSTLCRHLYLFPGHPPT
In short: (§1)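 Each inhibitor at 10 μM was preincubated 15 min at 37 °C with the protease at an optimized concentration in its own buffer. Reaction started with AMC substrate: Ac-VDVAD-AMC 25 μM (caspase-2), Ac-DEVD-AMC 10 μM (caspase-3), Ac-VEID-AMC 100 μM (caspase-6), Z-LR-AMC 50 μM (cathepsin L), Z-GGR-AMC 100 μM (tPA). Read for 30 min at 37 °C; % inhibition from initial rates versus DMSO; 3 independent experiments.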

[7] = biological target: Procathepsin L (Homo sapiens) (UniProt P07711); assay: Inhibition of Cathepsin L (unknown origin) assessed as inhibition of release of AMC fluorescent product using Z-LR-AMC as substrate at 10 uM incubated for 30 mins by microplate reader relative to control; in short: as §1
[8] = test system: Cortical neurone; assay: Cytotoxicity against Swiss mouse cortical cells assessed as cell viability at 25 uM incubated for 24 hrs by XTT assay; type: cell-based
[9] = test system: CG-4; assay: Induction of oligodendrocyte differentiation in Sprague-Dawley rat CG-4 cells assessed as matured oligodendrocyte by measuring increase in mCherry positive cells at 2 uM measured after 4 days by fluorescence imaging analysis; type: functional, cell-based; settings: time 4.0 day
[10] = Cytotoxicity against Sprague-Dawley rat CG-4 cells assessed as cell death at 30 uM measured after 4 days by fluorescence imaging analysis; type: cell-based; settings: cg-4, 96 h, time 4 day
[11] = test system: Prothrombin/thrombin; assay: Inhibition of Thrombin (unknown origin) assessed as inhibition of release of AMC fluorescent product using […] as substrate at 10 uM incubated for 30 mins by microplate reader relative to control; settings: Homo sapiens
[12] = biological target: Kallikrein-7 (Homo sapiens) (UniProt P49862); assay: Inhibition of KLK7 (unknown origin) assessed as inhibition of release of AMC fluorescent product using MeO-Suc-RPY-AMC as substrate at 10 uM incubated for 30 mins by microplate reader relative to control
[13] = biological target: T1, Kallikrein-6; assay: Inhibition of KLK6 (unknown origin) assessed as release of AMC fluorescent product using Boc-QAR-AMC as substrate incubated for 30 mins by microplate reader; settings: read-out: IC50
[14] = Cytotoxicity against Swiss mouse cortical cells assessed as cell viability at 50 uM incubated for 24 hrs by XTT assay; type: cell-based, Cortical neurone; settings: mouse cortical cells (cortical neurones), read-out: Activity
[15] = test system: CG-4; assay: Induction of oligodendrocyte differentiation in Sprague-Dawley rat CG-4 cells assessed as matured oligodendrocyte by measuring increase in mCherry positive cells at 6 to 8 uM measured after 4 days by fluorescence imaging analysis; type: functional, cell-based; settings: dose 6-8 µM, time 4.0 day
[16] = Toxicity in human blood assessed as effect on activated partial thromboplastin time; type: tissue-based
[17] = Toxicity in human blood assessed as effect on prothrombin ratio; type: tissue-based
[18] = Permeability in human Caco-2 cells assessed as compound recovery; type: ADME, cell-based; settings: read-out: Activity
[19] = Metabolic stability in human liver microsomes assessed as half life; type: ADME, Microsome
[20] = biological target: Voltage-gated inwardly rectifying potassium channel KCNH2 (Homo sapiens, UniProt Q12809); assay: Inhibition of human ERG
[21] = test system: Microglia; assay: Anti-inflammatory activity in new born Wistar rat brain microglia assessed as reduction in LPS-induced TNFalpha expression measured after 24 hrs by ELISA
[22] = test system: Microglia; assay: Anti-inflammatory activity in new born Wistar rat brain microglia assessed as reduction in LPS-induced IL-1beta expression measured after 24 hrs by ELISA
[23] = biological target: T2, Plasminogen; assay: Competitive inhibition of plasmin (unknown origin) using Boc-QAR-AMC as substrate incubated for 30 mins by Dixon plot analysis
[24] = test system: Cortical neurone; assay: Cytotoxicity against Swiss mouse cortical cells assessed as cell viability at 10 uM incubated for 24 hrs by XTT assay; type: cell-based
[25] = biological target: T3, Kallikrein-1; assay: Competitive inhibition of KLK1 (unknown origin) assessed as release of AMC fluorescent product using H-PFR-AMC as substrate incubated for 30 mins by microplate reader

Chain of Kallikrein-7 (Homo sapiens) (P49862 30-253 limits assumed): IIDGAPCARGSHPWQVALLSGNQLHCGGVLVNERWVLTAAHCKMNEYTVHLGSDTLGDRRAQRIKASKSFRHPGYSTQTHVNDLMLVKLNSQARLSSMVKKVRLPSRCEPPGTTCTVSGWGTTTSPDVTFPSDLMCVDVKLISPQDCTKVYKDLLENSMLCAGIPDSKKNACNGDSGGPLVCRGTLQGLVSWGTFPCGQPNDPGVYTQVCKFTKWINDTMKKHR
Chain of Procathepsin L (Homo sapiens) (P07711 114-333 limits assumed): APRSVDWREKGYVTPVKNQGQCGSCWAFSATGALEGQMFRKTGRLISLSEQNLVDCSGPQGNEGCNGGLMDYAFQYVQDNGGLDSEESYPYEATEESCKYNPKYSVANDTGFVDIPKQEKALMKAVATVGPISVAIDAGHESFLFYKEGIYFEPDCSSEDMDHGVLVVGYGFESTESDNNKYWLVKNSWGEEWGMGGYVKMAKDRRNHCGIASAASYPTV
Chain of Kallikrein-5 (Homo sapiens) (Q9Y337 whole entry): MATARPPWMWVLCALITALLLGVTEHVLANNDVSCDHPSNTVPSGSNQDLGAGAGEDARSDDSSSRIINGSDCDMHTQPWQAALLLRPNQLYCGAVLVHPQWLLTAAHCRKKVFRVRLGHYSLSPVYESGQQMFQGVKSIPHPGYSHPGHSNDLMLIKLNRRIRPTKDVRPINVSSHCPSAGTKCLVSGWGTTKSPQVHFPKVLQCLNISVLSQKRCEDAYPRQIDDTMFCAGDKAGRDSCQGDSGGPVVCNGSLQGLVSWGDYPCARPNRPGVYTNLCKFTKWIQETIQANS
T3 sequence (P06870 whole entry): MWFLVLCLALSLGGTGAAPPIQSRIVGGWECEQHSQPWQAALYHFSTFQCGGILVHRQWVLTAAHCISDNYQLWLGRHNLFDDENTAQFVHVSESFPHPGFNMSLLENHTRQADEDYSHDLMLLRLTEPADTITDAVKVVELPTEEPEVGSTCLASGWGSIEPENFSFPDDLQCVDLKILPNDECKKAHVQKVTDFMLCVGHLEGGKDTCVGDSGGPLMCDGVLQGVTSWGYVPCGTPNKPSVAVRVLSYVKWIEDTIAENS
T2 sequence (P00747 97-580 limits assumed): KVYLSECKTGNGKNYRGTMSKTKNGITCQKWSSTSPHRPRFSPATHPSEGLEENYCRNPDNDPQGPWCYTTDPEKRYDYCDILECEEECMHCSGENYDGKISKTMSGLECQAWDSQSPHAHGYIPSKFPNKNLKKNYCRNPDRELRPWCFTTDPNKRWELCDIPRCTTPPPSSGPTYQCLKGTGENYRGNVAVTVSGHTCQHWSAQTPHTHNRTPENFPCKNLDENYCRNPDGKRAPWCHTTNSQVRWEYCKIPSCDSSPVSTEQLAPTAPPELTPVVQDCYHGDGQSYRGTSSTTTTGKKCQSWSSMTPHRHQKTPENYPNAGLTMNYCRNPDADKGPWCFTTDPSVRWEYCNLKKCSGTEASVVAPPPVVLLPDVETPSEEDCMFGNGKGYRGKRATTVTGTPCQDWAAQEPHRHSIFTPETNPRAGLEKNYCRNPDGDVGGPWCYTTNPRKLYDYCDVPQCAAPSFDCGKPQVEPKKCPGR
T2 sequence (P00747 581-810 limits assumed): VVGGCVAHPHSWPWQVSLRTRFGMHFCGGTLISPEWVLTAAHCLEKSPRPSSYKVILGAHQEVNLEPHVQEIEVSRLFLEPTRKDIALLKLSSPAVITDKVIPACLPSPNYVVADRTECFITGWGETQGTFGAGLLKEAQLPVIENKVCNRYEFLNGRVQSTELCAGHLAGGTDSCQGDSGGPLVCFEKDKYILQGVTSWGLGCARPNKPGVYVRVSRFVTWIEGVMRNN
Chain of Voltage-gated inwardly rectifying potassium channel KCNH2 (Q12809 whole entry): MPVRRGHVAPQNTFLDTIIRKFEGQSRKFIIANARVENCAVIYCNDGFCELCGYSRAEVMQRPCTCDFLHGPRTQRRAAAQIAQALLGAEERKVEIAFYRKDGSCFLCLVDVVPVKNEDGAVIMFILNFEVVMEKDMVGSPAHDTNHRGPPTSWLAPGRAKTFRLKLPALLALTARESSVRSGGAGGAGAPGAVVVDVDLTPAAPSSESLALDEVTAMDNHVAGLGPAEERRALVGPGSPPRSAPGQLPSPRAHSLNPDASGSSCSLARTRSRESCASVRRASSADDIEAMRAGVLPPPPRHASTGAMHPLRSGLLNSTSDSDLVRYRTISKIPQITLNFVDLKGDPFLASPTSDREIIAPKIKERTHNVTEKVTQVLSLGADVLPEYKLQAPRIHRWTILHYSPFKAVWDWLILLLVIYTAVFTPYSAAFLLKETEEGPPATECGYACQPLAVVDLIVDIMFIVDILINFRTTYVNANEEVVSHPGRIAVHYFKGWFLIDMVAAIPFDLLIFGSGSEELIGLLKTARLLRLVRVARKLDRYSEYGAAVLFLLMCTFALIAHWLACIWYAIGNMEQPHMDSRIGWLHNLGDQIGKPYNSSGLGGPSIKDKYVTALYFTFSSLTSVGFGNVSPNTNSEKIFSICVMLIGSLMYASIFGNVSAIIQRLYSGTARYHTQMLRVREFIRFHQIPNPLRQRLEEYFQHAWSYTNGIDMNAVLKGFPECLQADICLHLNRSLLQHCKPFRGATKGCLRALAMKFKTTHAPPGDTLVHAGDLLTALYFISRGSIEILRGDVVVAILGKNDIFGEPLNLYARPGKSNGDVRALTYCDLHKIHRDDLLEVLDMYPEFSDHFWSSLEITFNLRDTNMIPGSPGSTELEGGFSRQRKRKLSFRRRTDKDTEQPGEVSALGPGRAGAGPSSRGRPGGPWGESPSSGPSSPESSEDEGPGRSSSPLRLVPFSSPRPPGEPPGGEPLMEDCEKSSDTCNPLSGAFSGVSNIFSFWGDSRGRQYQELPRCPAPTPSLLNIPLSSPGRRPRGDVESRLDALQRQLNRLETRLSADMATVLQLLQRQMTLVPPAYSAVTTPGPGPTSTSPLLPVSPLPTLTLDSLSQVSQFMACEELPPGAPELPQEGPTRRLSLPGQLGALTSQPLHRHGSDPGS

SMILES	Ki [1] [µM]	IC50 [2] [µM]	IC50 [3] [µM]	inhibition [4] [%]	inhibition [5] [%]	inhibition [6] [%]	inhibition [7] [%]	inhibition [11] [%]	inhibition [12] [%]	IC50 [13] [µM]	other results
CC(C)(C)c1ccc(O)c(C(=O)Nc2ccc(CN)cc2)c1.Cl	4.3	21.3	38.6	35	16	5	20	2	9		Activity [8]: Toxic; Activity [9]: Active; Activity [10]: Toxic
COc1ccc2c(O)c(C(=O)Nc3ccc(CN)cc3)ccc2c1		3.3	16.1	31	45	14	28		10		
Cc1ccc2ccc(C(=O)Nc3ccc(CN)cc3)c(O)c2c1		6.7	49.4	0	53	8	27	6	11		
Cc1ccc(C(=O)Nc2ccc(CN)cc2)c(O)c1.Cl	2	9.2	26.3	5	34	0	32	0	12	2.37	viability at 24 h, 50 µM [14]: 65%; Activity [15]: Active; Activity [16]: Non-Toxic; Activity [17]: Non-Toxic; recovery [18]: > 90%; half-life [19]: > 2 h; Activity [20]: Not Active; Activity [21]: inactive; Activity [22]: inactive
Cl.NCc1ccc(NC(=O)c2ccc3ccccc3c2O)cc1	2.4	10.2	21.3	22	22	30	30	5	0	6.9	Ki [23]: 1.5 µM; Activity [24]: Toxic
Cl.NCc1ccc(NC(=O)c2cc3ccccc3cc2O)cc1		7.4	5.1	4	61	4	25		6		viability at 24 h, 50 µM [14]: 65%; Ki [23]: 1.3 µM; Ki [25]: 2.4 µM; Activity [16]: Non-Toxic; Activity [17]: Non-Toxic; recovery [18]: > 90%; half-life [19]: > 2 h; Activity [20]: Not Active; Activity [21]: Active; Activity [22]: Active
CC(C)c1ccc(C(=O)Nc2ccc(CN)cc2)c(O)c1	1.5	4.8	8.4	24	58	15	1	32	7	3.63	
